ChEMBL document CHEMBL4308830, “Design, Synthesis, and Characterization of 4-Undecylpiperidine-2-carboxamides as Positive Allosteric Modulators of the Serotonin (5-HT) 5-HT2C Receptor” (J Med Chem, 2018)

Legend:
[1] = Clearance in Sprague-Dawley rat at 5 mg/kg, iv administered as single dose; assay type: ADME, organism-based; details: in vivo
[2] = Volume of distribution at steady state in Sprague-Dawley rat at 5 mg/kg, iv administered as single dose; assay type: ADME, organism-based; details: in vivo
[3] = target: Sodium-dependent serotonin transporter (Homo sapiens) (UniProt P31645); assay: Displacement of [3H]-citalopram from recombinant human SERT expressed in HEK cell membranes at 10 uM after 90 mins by scintillation counting method relative to control
[4] = target: T1, 5-hydroxytryptamine receptor 2C (Homo sapiens) (UniProt P28335); assay: Positive allosteric modulation of human 5-HT2CR expressed in CHO cells assessed as 5-HT-induced intracellular calcium release at 1 nM preincubated for 15 mins followed by 5-HT addition by calcium-4 dye based FLIPR assay (reference value: 100%); assay type: functional, cell-based
T1 sequence (whole entry): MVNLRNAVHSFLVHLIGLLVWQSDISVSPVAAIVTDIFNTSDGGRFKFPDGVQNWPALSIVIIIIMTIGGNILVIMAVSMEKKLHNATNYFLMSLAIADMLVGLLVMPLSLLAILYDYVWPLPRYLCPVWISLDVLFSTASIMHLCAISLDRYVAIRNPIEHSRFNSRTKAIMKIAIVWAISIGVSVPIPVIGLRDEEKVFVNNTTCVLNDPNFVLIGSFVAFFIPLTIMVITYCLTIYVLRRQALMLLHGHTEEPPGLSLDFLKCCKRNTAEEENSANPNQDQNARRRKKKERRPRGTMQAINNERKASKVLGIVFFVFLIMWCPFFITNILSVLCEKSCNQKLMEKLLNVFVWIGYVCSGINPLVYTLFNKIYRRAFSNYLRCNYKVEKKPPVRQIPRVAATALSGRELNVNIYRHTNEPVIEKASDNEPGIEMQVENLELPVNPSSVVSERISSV
Outline: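 CHO cells stably expressing human unedited INI 5-HT2CR were plated, serum-starved 3 h, then loaded with Calcium 4 dye plus 2.5 mM probenecid (60 min 37 °C, then 15 min RT). Compound (1 nM) was added; the read after this addition gave intrinsic agonism. 5-HT (10 pM–10 μM) followed 15 min later. FLIPR-TETRA: 10 s baseline, 1 s reads for 120 s after compound and 360 s after 5-HT. Emax came from 4-parameter fits, ≥3 biological replicates in triplicate.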

Sequence of Sodium-dependent serotonin transporter (Homo sapiens) (P31645 whole entry, looked up): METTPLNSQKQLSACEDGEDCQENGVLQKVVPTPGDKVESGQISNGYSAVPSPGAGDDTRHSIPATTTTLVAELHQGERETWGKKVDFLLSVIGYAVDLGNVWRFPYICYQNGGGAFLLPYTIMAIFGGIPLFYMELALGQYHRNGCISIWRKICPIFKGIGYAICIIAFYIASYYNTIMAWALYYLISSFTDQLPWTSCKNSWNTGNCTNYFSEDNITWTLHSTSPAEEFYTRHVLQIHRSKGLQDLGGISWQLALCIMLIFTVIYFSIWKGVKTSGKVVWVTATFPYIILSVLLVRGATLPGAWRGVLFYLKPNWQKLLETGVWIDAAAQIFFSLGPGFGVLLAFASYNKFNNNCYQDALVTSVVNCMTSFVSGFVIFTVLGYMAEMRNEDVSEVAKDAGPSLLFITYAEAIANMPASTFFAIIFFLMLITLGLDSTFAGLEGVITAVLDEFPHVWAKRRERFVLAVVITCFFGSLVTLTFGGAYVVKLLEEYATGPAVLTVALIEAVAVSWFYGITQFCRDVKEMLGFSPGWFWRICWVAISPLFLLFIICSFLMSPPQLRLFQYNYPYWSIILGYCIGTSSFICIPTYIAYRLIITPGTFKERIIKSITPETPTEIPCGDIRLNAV

SMILES: CCCCCCCCCCC[C@@H]1CCN[C@H](C(=O)NCC(O)CO)C1 (relative stereo)
- CL [1]: 89.5 mL/min/kg
- Vdss [2]: 35.07 L/kg
- inhibition [3]: 24.8%
- Emax [4]: 123%
